# According to paper PMC10213863 (Cell Reports Medicine, 2023):
# Like-named read-outs stand apart in the source and are kept apart here.
# Assays:
# [1] = tested on: IFN-α accelerated NZB/W F1 model; conditions: cited from earlier work
# SLE patients [2] = conditions: BLISS trial, cited from earlier work
# SLE patients [3] = conditions: cited from earlier work
# [4] = tested on: immune-complex stimulated ISG panel in PBMCs; assay: Five-gene ISG panel in PBMCs stimulated with SLE immune complexes; format: cell-based, human; conditions: HCQ 1 μM
# How it was run: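 PBMCs were pre-treated 30 min with test compound, HCQ or 0.1% DMSO, then stimulated 20 h with SLE serum pre-complexed with U-937 necrotic extract. RNA was extracted and ISGs quantified by qRT-PCR with the 2−ΔΔCt method against 18S rRNA, using biological replicates. Global ISG induction was derived by normalizing each ISG's relative induction to 100%.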
# [5] = tested on: ssRNA driven IFN transcripts in human PBMCs; assay: ISG expression in human PBMCs stimulated with ssRNA; format: cell-based; conditions: HCQ vs MHV370
# How it was run: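 PBMCs were pre-incubated 30 min with test compound or HCQ, then stimulated with ssRNA at doses from earlier work. RNA was extracted, and ISG transcripts were quantified by qRT-PCR with the 2−ΔΔCt method against 18S rRNA, using biological replicates. Each ISG's induction was normalized to 100% to give a panel signature.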
# [6] = tested on: SLE immune-complex-driven IFN-α response in PBMCs; assay: IFN-α release from PBMCs stimulated with SLE patient sera immune complexes; format: cell-based, human
compound,measurement,setting,value
N#Cc1ccc(N2C[C@H](N)C[C@H](C(F)(F)F)C2)c2cccnc12 [M5049],efficacy in IFN-α accelerated NZB/W F1 model,[1],showed efficacy
belimumab: antibody drug which interferes with B cell expansion,SRI (SLE responder index) response rate above placebo,SLE patients [2]; 1 mg/kg,7%
same,SRI (SLE responder index) response rate above placebo,SLE patients [2]; 10 mg/kg,14%
anifrolumab: antibody drug which interferes with type I IFN signaling,herpes virus infections in treated patients,SLE patients [3],increased
same,predefined endpoint in phase 3 studies,SLE patients [3]; one of two phase 3 studies,failed to reach its predefined endpoint
"CCN(CCO)CCCC(C)Nc1ccnc2cc(Cl)ccc12 (stereo not drawn) [HCQ, hydroxychloroquine, reference compound]",expression of a five-panel ISG signature,[4],only mildly effective
same,fold less potent antagonist of ISG expression than MHV370,[5],"3,300 fold"
same,inhibition of immune-complex-driven IFN-α responses by serum category,"[6]; HCQ 1 μM (matched steady-state blood exposure of SLE patients), PBMCs",strongest inhibition of IFN-α responses elicited by dsDNA immune complexes
same,"fold lower potency than MHV370, immune-complex-induced IFN-α",[6]; HCQ vs MHV370,"approximately 1,000 fold"
